Measurements pooled from the literature.
Compare with care: the assays were run in different laboratories.
Target: Histamine H1 receptor (HRH1, Homo sapiens, UniProt P35367)

With `COc1ccc(C(=O)NCc2cc(C(C)C)no2)cc1OC1CCN(C)CC1` the inhibition was 37% (ligand displacement; radioligand; 10 µM).
With `Nc1ncc(-c2nc(N3CCOCC3)nc(N3CCOCC3)n2)c(C(F)F)n1` the remaining signal was 99.1% (cell-free assay; radioligand; 10 µM).
The inhibition of `COCc1c(-c2cc3cc(C)cc(OC)c3s2)c2c(N)ncnn2c1CN1CCNC(=O)C1` is reported as 26% (ligand displacement; radioligand; 10 µM).
`C[C@H](C(=O)N[C@H]1COc2ccccc2[C@@H]1S(C)(=O)=O)c1ccc(F)cc1` has an inhibition of -5% (cell-free assay; 10 µM).
With `CCN(CC)CCCC[C@H](NC(=O)[C@H](CC(C)C)NC(=O)[C@H](C)NC(=O)[C@H](Cc1ccccc1)NC(=O)c1ccc(C(C)(C)C)cc1)C(=O)N[C@@H](CO)C(=O)OC` the inhibition was -6% (ligand displacement; radioligand; 10 µM).
With `c1ccc(C(NCCNC(c2ccccc2)c2ccccc2)c2ccccc2)cc1` the inhibition was 81% (cell-free assay; 10 µM).
The inhibition of `CC(Cc1ccccc1)NCCn1cnc2c1c(=O)n(C)c(=O)n2C` (stereo not shown) is reported as 12% (ligand displacement; radioligand; 10 µM).
`N#CC1(c2ccccn2)CCN(Cc2cc(C(=O)O)c(=O)n3ccccc23)CC1` has an inhibition of 28.4% (cell-free assay; 10 µM).
`COc1ccc(S(=O)(=O)N2CCCCC2)cc1C` gave an inhibition of less than 30% (ligand displacement; radioligand; 10 µM).
The inhibition of `CC(C)N1CCC[C@H]1CNC(=O)c1cn(C2CCCC2)c(=O)c2c1c1ccccc1n2C` is reported as 22% (ligand displacement; radioligand; 10 µM).
`Cc1c(N2CCNCC2)nc2ccc(Br)cc2c1C(=O)NC[C@H](CCC(=O)O)c1ccccc1Cl` gave an inhibition of 17.5% (ligand displacement; 10 µM).
`Clc1ccc2c(C3CCN(CCc4c[nH]c5ccccc45)CC3)c[nH]c2c1` has an inhibition of 100% (ligand displacement; radioligand; 10 µM).
For `CN1CCC(C(c2ccccc2)c2ccccc2)CC1`, the kon was 3.33e+06 M⁻¹ s⁻¹ (binding).
